# ChEMBL document CHEMBL1154716, “Synthesis of some new S-triazine based chalcones and their derivatives as potent antimicrobial agents” (2010)
# The source made the active and inactive calls. No cut-off for these calls is given here.
# Key:
# Bacillus cereus [1] = experiment: Antimicrobial activity against Bacillus cereus at 10 ug/disk after 24 hrs by disk diffusion assay; format: functional
# Procedure, shortened: (§1)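 Disc diffusion on 4 mm filter discs. Bacteria are grown overnight in LB at 28 C, then adjusted in saline to 1.0 × 10^5 cfu/ml. The suspension is mixed into top agar over peptone agar plates. Plates are incubated 24 h at 28 C, and growth-inhibition zone diameter is measured. Streptomycin and ampicillin controls are applied from a 1 mg/ml stock. Tests are done in duplicate.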
# Micrococcus flavus [2] = experiment: Antimicrobial activity against Micrococcus flavus at 10 ug/disk after 24 hrs by disk diffusion assay; format: functional; procedure, shortened: as §1
# Staphylococcus aureus [3] = experiment: Antimicrobial activity against Staphylococcus aureus at 10 ug/disk after 24 hrs by disk diffusion assay; format: functional; procedure, shortened: as §1
# Escherichia coli [4] = experiment: Antimicrobial activity against Escherichia coli at 10 ug/disk after 24 hrs by disk diffusion assay; format: functional; procedure, shortened: as §1
# Pseudomonas aeruginosa [5] = experiment: Antimicrobial activity against Pseudomonas aeruginosa at 10 ug/disk after 24 hrs by disk diffusion assay; format: functional; procedure, shortened: as §1
# Enterobacter cloacae [6] = experiment: Antimicrobial activity against Enterobacter cloacae at 10 ug/disk after 24 hrs by disk diffusion assay; format: functional; procedure, shortened: as §1
# Salmonella typhimurium [7] = experiment: Antimicrobial activity against Salmonella Typhimurium at 10 ug/disk after 24 hrs by disk diffusion assay; format: functional, organism-based; details: Salmonella enterica subsp. enterica serovar Typhimurium; procedure, shortened: as §1
# Listeria monocytogenes [8] = experiment: Antimicrobial activity against Listeria monocytogenes at 10 ug/disk after 24 hrs by disk diffusion assay; format: functional; procedure, shortened: as §1
# Bacillus cereus [9] = experiment: Antimicrobial activity against Bacillus cereus at 1 umol/disk after 24 hrs by disk diffusion assay; format: functional; procedure, shortened: as §1
# Micrococcus flavus [10] = experiment: Antimicrobial activity against Micrococcus flavus at 1 umol/disk after 24 hrs by disk diffusion assay; format: functional; procedure, shortened: as §1
# Staphylococcus aureus [11] = experiment: Antimicrobial activity against Staphylococcus aureus at 1 umol/disk after 24 hrs by disk diffusion assay; format: functional; procedure, shortened: as §1
# Escherichia coli [12] = experiment: Antimicrobial activity against Escherichia coli at 1 umol/disk after 24 hrs by disk diffusion assay; format: functional; procedure, shortened: as §1
# Pseudomonas aeruginosa [13] = experiment: Antimicrobial activity against Pseudomonas aeruginosa at 1 umol/disk after 24 hrs by disk diffusion assay; format: functional; procedure, shortened: as §1
# Enterobacter cloacae [14] = experiment: Antimicrobial activity against Enterobacter cloacae at 1 umol/disk after 24 hrs by disk diffusion assay; format: functional; procedure, shortened: as §1
# Salmonella typhimurium [15] = experiment: Antimicrobial activity against Salmonella Typhimurium at 1 umol/disk after 24 hrs by disk diffusion assay; format: functional, organism-based; details: Salmonella enterica subsp. enterica serovar Typhimurium; procedure, shortened: as §1
# Listeria monocytogenes [16] = experiment: Antimicrobial activity against Listeria monocytogenes at 1 umol/disk after 24 hrs by disk diffusion assay; format: functional; procedure, shortened: as §1
# Bacillus cereus [17] = experiment: Antimicrobial activity against Bacillus cereus at 1 umol/spot after 18 hrs by TLC-bioautographic method; format: functional
# Procedure, shortened: (§2)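 TLC bioautography. Samples are spotted on silica gel TLC plates, then sprayed with bacteria (1.0 × 10^5 cfu/ml) in tryptic soy broth. Plates are incubated 18 h at 37 C and sprayed with 3% aqueous p-iodonitrotetrazolium violet. After a further 3 h, growth is stopped with 70% EtOH. White zones on a pink background are scored as inhibition-zone diameter with standard errors.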
# Micrococcus flavus [18] = experiment: Antimicrobial activity against Micrococcus flavus at 1 umol/spot after 18 hrs by TLC-bioautographic method; format: functional; procedure, shortened: as §2
# Staphylococcus aureus [19] = experiment: Antimicrobial activity against Staphylococcus aureus at 1 umol/spot after 18 hrs by TLC-bioautographic method; format: functional; procedure, shortened: as §2
# Escherichia coli [20] = experiment: Antimicrobial activity against Escherichia coli at 1 umol/spot after 18 hrs by TLC-bioautographic method; format: functional; procedure, shortened: as §2
# Pseudomonas aeruginosa [21] = experiment: Antimicrobial activity against Pseudomonas aeruginosa at 1 umol/spot after 18 hrs by TLC-bioautographic method; format: functional; procedure, shortened: as §2
# Enterobacter cloacae [22] = experiment: Antimicrobial activity against Enterobacter cloacae at 1 umol/spot after 18 hrs by TLC-bioautographic method; format: functional; procedure, shortened: as §2
# Salmonella typhimurium [23] = experiment: Antimicrobial activity against Salmonella Typhimurium at 1 umol/spot after 18 hrs by TLC-bioautographic method; format: functional; procedure, shortened: as §2
# Listeria monocytogenes [24] = experiment: Antimicrobial activity against Listeria monocytogenes at 1 umol/spot after 18 hrs by TLC-bioautographic method; format: functional; procedure, shortened: as §2
# Bacillus cereus [25] = experiment: Antimicrobial activity against Bacillus cereus after 24 hrs by microdilution technique; format: functional
# Procedure, shortened: (§3)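 Broth microdilution in LB medium. Inoculum is 1.0 × 10^4 cfu per well, from a saline-adjusted suspension of 1.0 × 10^5 cfu/ml. Compounds are dissolved in DMSO. Incubated 24 h at 28 C. MIC is the lowest concentration with no visible growth under a binocular microscope. MBC is read by subculture into fresh broth for 72 h, with no growth taken as 99.5% kill. OD is read at 655 nm.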
# Micrococcus flavus [26] = experiment: Antimicrobial activity against Micrococcus flavus after 24 hrs by microdilution technique; format: functional; procedure, shortened: as §3
# Staphylococcus aureus [27] = experiment: Antimicrobial activity against Staphylococcus aureus after 24 hrs by microdilution technique; format: functional; procedure, shortened: as §3
# Escherichia coli [28] = experiment: Antimicrobial activity against Escherichia coli after 24 hrs by microdilution technique; format: functional; procedure, shortened: as §3
# Pseudomonas aeruginosa [29] = experiment: Antimicrobial activity against Pseudomonas aeruginosa after 24 hrs by microdilution technique; format: functional; procedure, shortened: as §3
# Enterobacter cloacae [30] = experiment: Antimicrobial activity against Enterobacter cloacae after 24 hrs by microdilution technique; format: functional; procedure, shortened: as §3
# Salmonella typhimurium [31] = experiment: Antimicrobial activity against Salmonella Typhimurium after 24 hrs by microdilution technique; format: functional, Salmonella enterica subsp. enterica serovar Typhimurium; details: Salmonella enterica; procedure, shortened: as §3
# Listeria monocytogenes [32] = experiment: Antimicrobial activity against Listeria monocytogenes after 24 hrs by microdilution technique; format: functional; procedure, shortened: as §3
Structure (SMILES),inhibition zone (IZ) (Bacillus cereus [1]),inhibition zone (IZ) (Staphylococcus aureus [3]),inhibition zone (IZ) (Escherichia coli [4]),inhibition zone (IZ) (Pseudomonas aeruginosa [5]),inhibition zone (IZ) (Enterobacter cloacae [6]),inhibition zone (IZ) (Salmonella typhimurium [7]),inhibition zone (IZ) (Listeria monocytogenes [8]),inhibition zone (IZ) (Bacillus cereus [9]),inhibition zone (IZ) (Micrococcus flavus [10]),inhibition zone (IZ) (Staphylococcus aureus [11]),inhibition zone (IZ) (Escherichia coli [12]),inhibition zone (IZ) (Pseudomonas aeruginosa [13]),inhibition zone (IZ) (Enterobacter cloacae [14]),inhibition zone (IZ) (Salmonella typhimurium [15]),inhibition zone (IZ) (Listeria monocytogenes [16]),inhibition zone (IZ) (Bacillus cereus [17]),inhibition zone (IZ) (Micrococcus flavus [18]),inhibition zone (IZ) (Staphylococcus aureus [19]),inhibition zone (IZ) (Escherichia coli [20]),inhibition zone (IZ) (Pseudomonas aeruginosa [21]),other results
COc1ccccc1-c1cc(-c2ccc(Nc3nc(Nc4ccccc4)nc(Nc4ccccc4)n3)cc2)nc(N)n1,inactive,inactive,inactive,inactive,inactive,inactive,inactive,inactive,0.03 millimeter,inactive,inactive,inactive,inactive,inactive,inactive,inactive,0.06 millimeter,0.03 millimeter,inactive,inactive,zone of inhibition at 10 µg/disc (Micrococcus flavus [2]; read-out: IZ): 6 mm; inhibition zone (IZ) (Enterobacter cloacae [22]): inactive; inhibition zone (IZ) (Salmonella typhimurium [23]; Salmonella enterica subsp. enterica serovar Typhimurium): inactive; inhibition zone (IZ) (Listeria monocytogenes [24]): 0.09 millimeter; MBC (Bacillus cereus [25]): 181 µM; MIC (Bacillus cereus [25]): 90.5 µM; MBC (Micrococcus flavus [26]): 181 µM; MIC (Micrococcus flavus [26]): 90.5 µM; MBC (Staphylococcus aureus [27]): 181 µM; MIC (Staphylococcus aureus [27]): 90.5 µM; MBC (Escherichia coli [28]): 362 µM; MIC (Escherichia coli [28]): 181 µM; MBC (Pseudomonas aeruginosa [29]): 362 µM; MIC (Pseudomonas aeruginosa [29]): 181 µM; MBC (Enterobacter cloacae [30]): 362 µM; MIC (Enterobacter cloacae [30]): 181 µM; MBC (Salmonella typhimurium [31]): 362 µM; MIC (Salmonella typhimurium [31]): 181 µM; MBC (Listeria monocytogenes [32]): 724 µM; MIC (Listeria monocytogenes [32]): 724 µM
CC(=O)N1N=C(c2ccc(Nc3nc(Nc4ccccc4)nc(Nc4ccccc4)n3)cc2)CC1c1ccc(Cl)cc1 (stereo not given),inactive,inactive,inactive,inactive,inactive,inactive,inactive,inactive,inactive,inactive,inactive,inactive,inactive,inactive,inactive,0.08 millimeter,inactive,0.08 millimeter,inactive,inactive,inhibition zone (IZ) (Micrococcus flavus [2]): inactive; inhibition zone (IZ) (Enterobacter cloacae [22]): 0.09 millimeter; inhibition zone (IZ) (Salmonella typhimurium [23]): 0.07 millimeter; inhibition zone (IZ) (Listeria monocytogenes [24]): 0.09 millimeter; MBC (Bacillus cereus [25]): 696 µM; MIC (Bacillus cereus [25]): 696 µM; MBC (Micrococcus flavus [26]): 696 µM; MIC (Micrococcus flavus [26]): 696 µM; MBC (Staphylococcus aureus [27]): 696 µM; MIC (Staphylococcus aureus [27]): 696 µM; MBC (Escherichia coli [28]): 696 µM; MIC (Escherichia coli [28]): 348 µM; MBC (Pseudomonas aeruginosa [29]): 696 µM; MIC (Pseudomonas aeruginosa [29]): 696 µM; MBC (Enterobacter cloacae [30]): 696 µM; MIC (Enterobacter cloacae [30]): 696 µM; MBC (Salmonella typhimurium [31]): 696 µM; MIC (Salmonella typhimurium [31]): 348 µM; MBC (Listeria monocytogenes [32]): 696 µM; MIC (Listeria monocytogenes [32]): 696 µM
